Test results reported in ChEMBL document CHEMBL1152146, “Non-nucleoside inhibitors of the hepatitis C virus NS5B RNA-dependant RNA polymerase: 2-aryl-3-heteroaryl-1,3-thiazolidin-4-one derivatives” (Bioorg Med Chem Lett, 2008).

Legend:
Hepatitis C virus [1] = assay: Inhibition of HCV 1b NS5B Cdelta21 polymerase at 0.25 mM relative to control; design: species or system Hepatitis C virus subtype 1b
How it was run: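 His-tagged NS5BCΔ21 (genotype 1b) RdRp assay with compound at 0.25 mM and DMSO constant at 10%. Activity without inhibitor, after subtraction of residual background, set as 100%. Values are the mean of at least three independent measurements.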

Escherichia coli = assay: Inhibition of Escherichia coli DNA polymerase 1 Klenow fragment at 0.5 mM
[2] = target: Replicase polyprotein 1ab (Severe acute respiratory syndrome-related coronavirus) (UniProt P0C6X7); assay: Inhibition of SARS coronavirus nsp12 at 0.5 mM
Hepatitis C virus [3] = assay: Inhibition of HCV 1b NS5B Cdelta21 polymerase; design: species or system Hepatitis C virus subtype 1b
How it was run: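 N-terminal His-tagged NS5B lacking the C-terminal 21 residues (genotype 1b). RdRp activity read as total incorporation of radiolabeled UTP on poly rA/U12. IC50 taken from dose–response curves of 8–12 concentrations, run in duplicate in two independent experiments. DMSO held at 10% in all reactions.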

SMILES | inhibition at 250 µM (Hepatitis C virus [1]) [%] | inhibition (Escherichia coli) [%] | inhibition [2] [%] | IC50 (Hepatitis C virus [3]) [µM]
O=C1CSC(c2c(Cl)cccc2Cl)N1Cc1ccco1 (stereo not given) | 72.3 | < 50 | < 50 | –
Cc1cc(C(F)(F)F)nc(N2C(=O)CSC2c2c(F)cccc2Cl)n1 (stereo not given) | 63.6 | < 50 | < 50 | –
CCc1nnc(N2C(=O)CSC2c2c(F)cccc2F)s1 (stereo not given) | – | – | < 50 | –
CC1SC(c2c(Cl)cccc2Cl)N(c2ccccn2)C1=O (stereo not given) | 73 | < 50 | < 50 | –
O=C1CSC2(CCN(Cc3ccccc3)CC2)N1c1ccccn1 | 85.6 | < 50 | < 50 | 71.9
Cc1cc(-c2ccccc2)nc(N2C(=O)CSC2c2c(F)cccc2Cl)n1 (stereo not given) | 65.5 | < 50 | < 50 | –
O=C1CSC(c2ccc(-c3ccnc4ccccc34)cc2)N1c1ccccn1 (stereo not given) | 62.2 | < 50 | < 50 | –
O=C1CSC(c2c(F)cccc2Cl)N1c1nc(-c2ccccc2)cc(-c2ccccc2)n1 (stereo not given) | 70.6 | < 50 | < 50 | –
O=C1CSC(c2c(Br)cccc2Br)N1Cc1cccs1 (stereo not given) | 62.3 | < 50 | < 50 | –
O=C1CSC(c2ccc(F)cc2)N1c1ccccn1 (stereo not given) | 98 | < 50 | < 50 | 31.9
O=C1CCSC(c2c(Cl)cccc2Cl)N1Cc1ccco1 (stereo not given) | 94.2 | < 50 | < 50 | 52.6
Cc1cccc(N2C(=O)CSC2c2ccc(N(C)C)cc2)n1 (stereo not given) | 84.7 | < 50 | < 50 | 79.4
O=C1CSC(c2c(Cl)cccc2Cl)N1Cc1cccnc1 (stereo not given) | 75.6 | < 50 | < 50 | –
Cc1cccc(N2C(=O)CSC2c2ccc(-c3cccnc3)cc2)n1 (stereo not given) | 64.2 | < 50 | < 50 | –
CC1SC(c2c(Cl)cccc2Cl)N(Cc2cccnc2)C1=O (stereo not given) | 95.6 | < 50 | < 50 | 41.8
Cc1cc(C(F)(F)F)nc(N2C(=O)CSC2c2c(Br)cccc2Br)n1 (stereo not given) | 76.3 | < 50 | < 50 | –
Cc1cc(C(F)(F)F)nc(N2C(=O)CSC2c2c(Cl)cccc2Cl)n1 (stereo not given) | 72.1 | < 50 | < 50 | –
O=C1CSC(c2c(F)cccc2Cl)N1c1ccc2ccccc2n1 (stereo not given) | 60 | < 50 | < 50 | –
CC1SC(c2c(Cl)cccc2Cl)N(Cc2ccco2)C1=O (stereo not given) | 97.8 | < 50 | < 50 | 32.2
O=C(NN1C(=O)CSC1c1ccccc1F)c1cc(-c2ccc(F)cc2F)ccc1O (stereo not given) | 92.4 | – | < 50 | 48
O=C1CSC(c2c(F)cccc2F)N1c1nc(-c2ccccc2)cc(-c2ccccc2)n1 (stereo not given) | 73.3 | < 50 | < 50 | –
COc1cc(O)c2c(c1)oc(=O)c1c3cc(O)c(O)cc3oc21 [WEDELOLACTONE] | – | – | – | 36.1
Cc1cc(-c2ccccc2)nc(N2C(=O)CSC2c2c(Cl)cccc2Cl)n1 (stereo not given) | 63.6 | < 50 | < 50 | –
O=C1CSC(c2c(Cl)cccc2Cl)N1c1nc(-c2ccccc2)cc(C(F)(F)F)n1 (stereo not given) | 66.4 | < 50 | < 50 | –
O=C1CSC(c2c(Cl)cccc2Cl)N1c1nc(-c2ccccc2)cc(-c2ccccc2)n1 (stereo not given) | 73.1 | < 50 | < 50 | –
CN(C)c1ccc(C2SCC(=O)N2c2ccccn2)cc1 (stereo not given) | 76.4 | < 50 | < 50 | –
